From ChEMBL document CHEMBL2034975, “Cycloartane and friedelane triterpenoids from the leaves of Caloncoba glauca and their evaluation for inhibition of 11β-hydroxysteroid dehydrogenases” (J Nat Prod, 2012)

What was measured:
Assay type in all cases: cell-based
[1] = molecular target: T1, 11-beta-hydroxysteroid dehydrogenase 1 (Homo sapiens, UniProt P28845); experiment: Inhibition of human 11beta-HSD1 expressed in HEK293 cells assessed as conversion of [3H]cortisone into [3H]cortisol at 1 uM by scintillation proximity assay
Target sequence in this assay (P28845 whole entry, looked up): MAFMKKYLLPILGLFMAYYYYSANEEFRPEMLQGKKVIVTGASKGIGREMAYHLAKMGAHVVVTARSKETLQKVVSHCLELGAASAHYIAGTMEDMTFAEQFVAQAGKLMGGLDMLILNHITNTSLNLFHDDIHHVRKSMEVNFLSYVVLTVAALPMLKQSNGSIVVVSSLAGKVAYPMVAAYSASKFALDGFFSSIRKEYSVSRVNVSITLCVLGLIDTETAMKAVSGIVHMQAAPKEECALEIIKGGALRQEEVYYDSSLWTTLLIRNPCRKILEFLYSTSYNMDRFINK

[2] = molecular target: 11-beta-hydroxysteroid dehydrogenase 1 (Mus musculus) (UniProt P50172); experiment: Inhibition of mouse 11beta-HSD1 expressed in HEK293 cells assessed as conversion of [3H]cortisone into [3H]cortisol at 1 uM by scintillation proximity assay
[3] = molecular target: T2, 11-beta-hydroxysteroid dehydrogenase type 2 (Homo sapiens) (UniProt P80365); experiment: Inhibition of human 11beta-HSD2 expressed in HEK293 cells assessed as conversion of [3H]cortisone into [3H]cortisol at 1 uM by scintillation proximity assay
T2 sequence (whole entry): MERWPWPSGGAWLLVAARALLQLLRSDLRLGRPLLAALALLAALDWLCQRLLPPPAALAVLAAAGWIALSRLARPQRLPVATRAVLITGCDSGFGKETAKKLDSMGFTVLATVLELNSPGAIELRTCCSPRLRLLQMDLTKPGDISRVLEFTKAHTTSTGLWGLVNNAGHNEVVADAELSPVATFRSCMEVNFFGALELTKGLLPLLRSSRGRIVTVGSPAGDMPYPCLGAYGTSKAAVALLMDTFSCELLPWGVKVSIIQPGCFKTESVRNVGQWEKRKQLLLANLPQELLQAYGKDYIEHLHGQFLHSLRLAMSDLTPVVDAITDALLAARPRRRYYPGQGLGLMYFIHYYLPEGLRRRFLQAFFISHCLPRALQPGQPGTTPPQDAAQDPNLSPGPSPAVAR

[4] = molecular target: T3, 11-beta-hydroxysteroid dehydrogenase type 2 (Mus musculus) (UniProt P51661); experiment: Inhibition of mouse 11beta-HSD2 expressed in HEK293 cells assessed as conversion of [3H]cortisone into [3H]cortisol at 1 uM by scintillation proximity assay
T3 sequence (whole entry): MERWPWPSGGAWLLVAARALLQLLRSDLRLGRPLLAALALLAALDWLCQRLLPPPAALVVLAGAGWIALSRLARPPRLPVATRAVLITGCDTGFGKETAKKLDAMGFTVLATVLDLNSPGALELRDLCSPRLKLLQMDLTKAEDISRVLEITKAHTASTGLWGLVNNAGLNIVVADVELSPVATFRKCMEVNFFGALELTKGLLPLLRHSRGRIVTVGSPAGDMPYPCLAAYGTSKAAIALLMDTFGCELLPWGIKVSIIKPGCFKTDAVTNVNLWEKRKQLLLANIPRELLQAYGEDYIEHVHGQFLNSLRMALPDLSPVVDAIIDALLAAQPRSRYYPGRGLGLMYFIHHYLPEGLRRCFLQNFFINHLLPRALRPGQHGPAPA

[5] = molecular target: T1, 11-beta-hydroxysteroid dehydrogenase 1; experiment: Inhibition of human 11beta-HSD1 expressed in HEK293 cells assessed as conversion of [3H]cortisone into [3H]cortisol by scintillation proximity assay
Procedure, shortened: (§1)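 Full-length human or murine 11β-HSD1 cDNA was cloned into pcDNA3 and stably expressed in HEK-293 cells selected with 750 μg/mL G418. Microsomes from these cells were incubated with NADPH and [3H]cortisone. The [3H]cortisol formed was captured by a monoclonal antibody on protein A-coated SPA beads. Assays were run in duplicate and repeated twice; IC50 is given as the average. Glycyrrhizinic acid served as positive control.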
Target sequence in this assay (P28845 whole entry): as the sequence (P28845 whole entry, looked up) above

[6] = molecular target: 11-beta-hydroxysteroid dehydrogenase 1 (Mus musculus, UniProt P50172); experiment: Inhibition of mouse 11beta-HSD1 expressed in HEK293 cells assessed as conversion of [3H]cortisone into [3H]cortisol by scintillation proximity assay; procedure, shortened: as §1
[7] = molecular target: T4, 11-beta-hydroxysteroid dehydrogenase type 2 (Homo sapiens, UniProt P80365); experiment: Inhibition of human 11beta-HSD2 expressed in HEK293 cells assessed as conversion of [3H]cortisone into [3H]cortisol by scintillation proximity assay
T4 sequence (P80365 whole entry): T2 sequence (whole entry)

[8] = molecular target: T5, 11-beta-hydroxysteroid dehydrogenase type 2 (Mus musculus, UniProt P51661); experiment: Inhibition of mouse 11beta-HSD2 expressed in HEK293 cells assessed as conversion of [3H]cortisone into [3H]cortisol by scintillation proximity assay
T5 sequence (P51661 whole entry): T3 sequence (whole entry)

11-beta-hydroxysteroid dehydrogenase 1 (Mus musculus), sequence (P50172 whole entry, looked up): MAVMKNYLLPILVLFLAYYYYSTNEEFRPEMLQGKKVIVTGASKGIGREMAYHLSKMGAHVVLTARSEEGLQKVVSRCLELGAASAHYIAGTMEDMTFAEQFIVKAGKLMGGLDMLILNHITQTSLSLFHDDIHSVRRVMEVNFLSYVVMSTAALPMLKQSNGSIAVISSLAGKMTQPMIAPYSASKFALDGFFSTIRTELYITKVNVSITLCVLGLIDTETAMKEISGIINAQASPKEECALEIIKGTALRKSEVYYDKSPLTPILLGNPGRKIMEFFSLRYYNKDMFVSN
11-beta-hydroxysteroid dehydrogenase 1 (Mus musculus, UniProt P50172), sequence (P50172 whole entry): as the sequence (P50172 whole entry, looked up) above

Structure (SMILES)	inhibition [1] [%]	inhibition [2] [%]	inhibition [3] [%]	inhibition [4] [%]	IC50 [5] [nM]	IC50 [6] [nM]	IC50 [7] [nM]	IC50 [8] [nM]
C=C1C[C@@H]2[C@@]3(C)CC[C@]4(C)[C@H]5CC[C@@]6(C)[C@@H](CC[C@H](O)[C@@H]6C)[C@]5(C)CC[C@@]24C(=O)O[C@H]3[C@H]1O (relative stereo)	< 50	< 50	< 50	< 50	–	–	–	–
CC1(C)[C@@H](O[C@H]2O[C@H](C(=O)O)[C@@H](O)[C@H](O)[C@H]2O[C@@H]2O[C@H](C(=O)O)[C@@H](O)[C@H](O)[C@H]2O)CC[C@]2(C)[C@H]3C(=O)C=C4[C@@H]5C[C@@](C)(C(=O)O)CC[C@]5(C)CC[C@@]4(C)[C@]3(C)CC[C@@H]12 [GLYCYRRHIZIN]	–	–	–	–	6	3	–	–
CC(=O)O[C@H]1CC[C@@H]2[C@](C)(CC[C@H]3[C@@]2(C)CC[C@@]2(C(=O)O)[C@@H]4CC(C)(C)CC[C@]4(C)CC[C@]32C)[C@H]1C	< 50	< 50	< 50	< 50	–	–	–	–
C=C1C[C@@H]2[C@@](C)(CC[C@]3(C)[C@H]4CC[C@@]5(C)[C@@H](CC[C@H](O)[C@@H]5C)[C@]4(C)CC[C@@]23C(=O)O)C[C@@H]1O	< 50	< 50	< 50	< 50	–	–	–	–

Further lines, results first:

inhibition [1] [%]	inhibition [2] [%]	inhibition [3] [%]	inhibition [4] [%]	IC50 [5] [nM]	IC50 [6] [nM]	IC50 [7] [nM]	IC50 [8] [nM]	Structure (SMILES)
< 50	< 50	< 50	< 50	–	–	–	–	C[C@H](CC[C@H](O)C(C)(C)O)[C@H]1[C@@H](O)C[C@]23C(=O)O[C@@]4(CC[C@]12C)C[C@@H]1CCC(=O)C(C)(C)[C@@H]1CC[C@H]43
–	–	–	–	105	132	> 100000	> 100000	C=C(C)[C@@H](O)CC[C@@H](C)[C@H]1CC[C@@]2(C(=O)O)[C@@H]3CC[C@H]4C(C)(C)C(=O)CC[C@@]45C[C@@]35CC[C@]12C (relative stereo) [CALONCOBIC ACID A]
< 50	< 50	< 50	< 50	–	–	–	–	C[C@@H]1CC[C@@H](C(C)(C)O)OC(=O)[C@@]23C[C@@H](O)[C@H]1[C@@]2(C)CC[C@@]12C[C@@]14CCC(=O)C(C)(C)[C@@H]4CC[C@H]23
–	–	–	–	72	13	400	> 100000	C[C@H](CC[C@@H](O)C(C)(C)O)[C@H]1CC[C@@]2(C(=O)O)[C@@H]3CC[C@H]4C(C)(C)[C@@H](O)CC[C@@]45C[C@@]35CC[C@]12C (relative stereo) [CALONCOBIC ACID B]
